# HTRA1 inhibitor – blocks human HTRA1 serine peptidase. 0.5% of 340,000 active. inhibition, % at 5.96 µM. recombinant HTRA1, FP-rhodamine activity-based probe, fluorescence polarization. AID 504803; in the data active = inhibition above about 36%;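 also: 0% = enzyme with DMSO and 100% = wells lacking enzyme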
# PRMT1 inh – PRMT1 (human) inhibition, primary screen | AID 652257 | recombinant PRMT1, activity-based probe fluorescence polarization | inhibition, % at 2.79 µM | 1.3% of 370,000 active;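 active = inhibition above about 21% made by adding two undisclosed values, limit read from the data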
# SIAE primary – human SIAE inhibition, primary screen | Q9HAT2 | SIAE FP-Rh probe binding, fluorescence polarization | inhibition, % at 9.66 µM | 0.69% of 370,000 active | AID 1053197;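 active = inhibition above a cutoff: mean of compounds within the control limits plus 3 SD of those, cut at about 17% in these data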;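 also: 0% = plate median of compound wells and 100% = probe without SIAE protein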
# Target sequence (Q9HAT2 whole entry, looked up): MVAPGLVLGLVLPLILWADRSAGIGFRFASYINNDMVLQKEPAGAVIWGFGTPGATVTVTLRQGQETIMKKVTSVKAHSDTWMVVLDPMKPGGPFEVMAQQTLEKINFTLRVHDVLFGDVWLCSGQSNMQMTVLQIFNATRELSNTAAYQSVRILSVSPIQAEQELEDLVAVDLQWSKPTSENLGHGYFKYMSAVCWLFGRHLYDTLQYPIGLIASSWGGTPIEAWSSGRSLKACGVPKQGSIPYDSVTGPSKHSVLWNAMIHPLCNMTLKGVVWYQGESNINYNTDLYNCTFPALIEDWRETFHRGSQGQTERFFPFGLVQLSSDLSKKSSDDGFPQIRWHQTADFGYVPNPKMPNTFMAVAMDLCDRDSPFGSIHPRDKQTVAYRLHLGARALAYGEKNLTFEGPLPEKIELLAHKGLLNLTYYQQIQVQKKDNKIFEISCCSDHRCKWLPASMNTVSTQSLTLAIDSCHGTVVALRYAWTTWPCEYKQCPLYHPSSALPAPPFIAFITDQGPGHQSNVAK
# mABHD4 FP – ABHD4 (mouse) inhibition, primary FP screen; Q8VD66; purified mABHD4, FP-Rh probe fluorescence polarization; inhibition, % at 8.92 µM; 0.54% of 370,000 active; AID 720543;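 active = inhibition exceeding the mean over every tested compound plus 3 SD, cut at about 30% in these data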;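 also: 0% = plate median of compound wells and 100% = S159A mutant with DMSO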
#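 Assay system: wild-type mouse ABHD4 protein; compound: single nominal dose of 8.92 µM, 0.89% DMSO final; schedule: 45 min + 60 min at 25 °C; measured by: FP readout, ex 525 nm / em 598 nm; evaluation: % inhibition of FP-Rh probe binding versus controls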
# rCAG binder – r(CAG) repeat RNA binding. 1.3% of 370,000 active. inhibition, % at 3 µM. TO-PRO-1 dye displacement fluorescence;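 active = inhibition above the plate cutoff, the mean of all test compounds on that plate plus 3 SD, cut at about 35% in these data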;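 also: 0% = DMSO alone and 100% = 100 µM mitoxantrone as full dye displacement; higher means more dye released from RNA so lower well fluorescence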
# SIAE confirm – confirmation of human SIAE inhibitors | shares compounds with SIAE primary | SIAE FP-Rh activity-based probe, fluorescence polarization | inhibition, % at 9.66 µM | 13% of 2,300 active;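 active = mean inhibition of the replicates above the hit cutoff set in the primary screen, cut at about 17% in these data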;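 also: 0% = SIAE with DMSO and probe and 100% = probe without SIAE; inhibitors lower polarization as more probe stays unbound to SIAE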
# Starred values were filed as active, the others as inactive; . = no result given. The list is not random: actives were taken first. Their share in the collection is about 3.3%.
SMILES,HTRA1 inhibitor,PRMT1 inh,SIAE primary,mABHD4 FP,rCAG binder,SIAE confirm
Cc1ccc(OCC(=O)Nc2cccc3nsnc23)c(C)c1,0.5,0.3,32.8*,0.6,5.9,1.0
CN(C(=O)CSc1nc2sc3c(c2c(=O)n1C)CCC3)C1CCS(=O)(=O)C1 (stereo not drawn),8.8,-1.3,18.5*,6.8,1.8,0.3
O=C(O)c1cccc(NS(=O)(=O)c2ccc(Cl)c(C(=O)O)c2)c1,7.6,1.0,17.9*,5.8,1.3,-2.8
O=C(Nc1cccc(-c2csc(Nc3ccc(Cl)cc3)n2)c1)c1cc([N+](=O)[O-])cc(C(F)(F)F)c1,-4.0,0.7,28.6*,4.7,20.9,-15.8
CC(C(=O)Nc1c2c(cc3c1CCC3)CCC2)N1CCCC1 (stereo not drawn),2.5,-4.0,20.4*,-3.1,0.4,-7.2
CCOCCOC(=O)C1=C(C)NC(=O)NC1c1cc2c(cc1Br)OCO2 (stereo not drawn),2.7,-1.2,1.0,-3.3,-1.7,.
O=C1Nc2ccccc2C1=NN1CCCCCC1,-3.2,0.5,6.0,2.7,2.4,.
CC1=CC(C)(C)N2C(=O)C3(NCCc4c3[nH]c3ccccc43)c3cccc1c32 (stereo not drawn),-12.2,5.0,17.9*,3.2,-1.4,3.6
O=C1CCCN1c1ccc(S(=O)(=O)N2CCCCC2)cc1,-5.5,-0.7,17.2*,0.2,-1.8,-0.9
Cc1nn(-c2ccccc2)c2sc(C(=O)N3CCC4(CC3)OCCO4)cc12,.,2.6,-5.7,-8.8,-0.3,.
CCN(CC)CCNc1nc2c(c(=O)[nH]c(=O)n2C)n1CCCc1ccccc1,7.7,-5.7,19.3*,1.5,-2.5,2.7
O=C1N=c2ccccc2=C1c1sc(=S)n(NC(=O)c2cccc(O)c2)c1O,-0.2,2.8,29.0*,25.5,11.1,32.6*
Cc1ccc2nc(C)cc(N/N=C/c3ccccc3O)c2c1,-8.5,-8.1,4.1,0.3,-0.4,.
Cc1cc(C)nc(SCC(=O)NC2=NN=C(c3ccc(Br)cc3)CS2)n1,-10.4,13.5,0.2,-5.7,6.1,.
COc1ccc(C(=O)Oc2ccc3c(C)cc(=O)oc3c2C(C)=O)cc1,-2.7,0.8,17.4*,-0.1,2.7,-0.7
C[N+]1(CCCCCCC(=O)/C=N/O)CCCCCC1,3.6,1.0,19.1*,4.1,-1.2,3.0
COc1cc(/C=N\NC(=O)c2ccc(Cn3cc(Br)c([N+](=O)[O-])n3)o2)cc(OC)c1O,4.1,3.4,17.5*,8.0,7.8,6.4
O=C(CSc1ccccc1)Nc1ccc(N2CCOCC2)c(F)c1,8.0,2.9,17.7*,0.9,-4.6,2.5
COCc1cc(N2CCNC[C@@H]2C)ccc1N1C[C@@H](C)O[C@@H](C)C1,.,-5.4,8.8,4.9,3.5,.
Cc1cccc(OCC(=O)Nc2ccc(N3CCN(C(=O)c4ccccc4)CC3)cc2)c1C,-3.1,-5.5,10.7,0.9,0.5,.
COc1ccc2nc(C(c3ccc(C)cc3)n3c(-c4ccccc4Br)nc4ccccc43)[nH]c2c1 (stereo not drawn),.,3.9,27.3*,8.8,11.1,-3.0
CCOC(=O)[C@@]12CN(C(=O)OC(C)(C)C)CC=C1N(Cc1ccc(OC)cc1)C(=O)[C@H]2CC(=O)NCCC(C)C,.,1.9,2.9,7.8,-1.8,.
CC1Cc2nc(SCC(=O)NCC3CCCO3)n(C)c(=O)c2S1 (stereo not drawn),4.1,5.8,19.7*,8.6,4.0,-0.7
COC(=O)c1cc2c(c3c4ccccc4n(S(=O)(=O)c4cccc(C)c4)c13)C(=O)N(C)C2,.,1.3,-0.7,-1.2,10.7,.
CCOC(=O)c1c(C(=O)OCC)c(C)n(CCc2ccccc2)c1C,1.0,-2.1,31.1*,0.5,-0.6,20.0*
SMILES,HTRA1 inhibitor,PRMT1 inh,SIAE primary,mABHD4 FP,rCAG binder,SIAE confirm
Cc1cc(OCc2cc(C(=O)N3CCC(Oc4cccnc4)CC3)no2)cc(C)c1Cl,-37.9,0.4,-5.6,-4.6,-3.1,.
CCN(C(=O)COC(=O)c1oc2ccc(OC)cc2c1C)C1CCS(=O)(=O)C1 (stereo not drawn),8.4,-3.1,1.8,3.3,0.1,.
O=C(O)CSCC(=O)N1CCN(S(=O)(=O)c2ccccc2)CC1,5.9,-2.7,20.8*,2.5,-0.7,-1.3
CC(=O)c1cccc(NC(=S)NC(=O)c2ccc(C)cc2Cl)c1,-11.6,1.2,0.7,-11.7,-2.1,.
C[C@H](O)[C@@H]1CN2CCc3ccc(-c4ccc5c(c4)OCO5)cc3[C@@H]2C[C@@H]1N(C)CC1CCCCC1,.,1.4,6.8,7.5,1.8,.
O=C(C1CCCN(S(=O)(=O)c2ccccc2F)C1)N1CCN(Cc2ccccc2)CC1 (stereo not drawn),.,-1.2,-0.9,-3.0,-0.3,.
Cc1ccc(NC2=C(CC(=O)O)C(c3ccccc3)N(c3ccc(C)cc3)C2=O)cc1 (stereo not drawn),-13.7,2.1,7.8,4.1,17.4,.
CCOC(=O)C1(Cc2ccccc2)CCN(Cc2ccccc2[N+](=O)[O-])CC1,.,-2.5,-0.9,-2.6,1.6,.
